ChEMBL document CHEMBL1149790, “Synthesis of some novel thiourea derivatives obtained from 5-[(4-aminophenoxy)methyl]-4-alkyl/aryl-2,4-dihydro-3H-1,2,4-triazole-3-thiones and evaluation as antiviral/anti-HIV and anti-tuberculosis agents” (Eur J Med Chem, 2008)
Values after ≈ are worked out from the molar mass of the structure shown.

Columns and labels:
[1] = system: Human immunodeficiency virus 1; assay: Antiviral activity against HIV1 3B in human MT4 cells assessed as protection against virus-induced cytopathogenicity by MTT assay; format: functional, organism-based; design: Activity: concentration or dose not given beside the values; settings: for IC50: Human immunodeficiency virus 1, 3B, MT4
How it was run: (§1)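 MT-4 cells at 6 × 10⁵ cells/ml infected with HIV-1 IIIB or HIV-2 ROD at 100–300 CCID50; compounds in serial five-fold dilutions, triplicate mock- and virus-infected wells. MTT viability read at 540 and 690 nm after 5 days, median OD of three wells; EC50 = 50% protection from viral cytopathic effect.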

[2] = system: Human immunodeficiency virus 2; assay: Antiviral activity against HIV2 ROD in human MT4 cells assessed as protection against virus-induced cytopathogenicity by MTT assay; format: functional, organism-based; design: Activity: concentration or dose not given beside the values; settings: for IC50: Human immunodeficiency virus 2, ROD, MT4; how it was run: as §1
[3] = Cytotoxicity against human MT4 cells by MTT assay; format: cell-based
How it was run: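 Mock-infected MT-4 cells (6 × 10⁵ cells/ml) with serial five-fold compound dilutions in triplicate; MTT reduction read at 540 and 690 nm after 5 days, median OD of three wells; CC50 = concentration reducing OD540 of mock-infected control by 50%.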

[4] = Cytotoxicity against human HeLa cells; format: cell-based
How it was run: (§2)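 Uninfected cell cultures exposed to test compounds alongside antiviral assays; minimum cytotoxic concentration (MCC) = concentration causing a microscopically detectable alteration of cell morphology.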

[5] = system: Vesicular stomatitis virus; assay: Antiviral activity against vesicular stomatitis virus in human HeLa cells assessed as inhibition of virus-induced cytopathogenicity; format: functional
How it was run: (§3)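 Confluent cell monolayers (E6SM, HEL, HeLa or Vero, per line) inoculated with 100 CCID50 virus; 1 h adsorption, residual virus removed, then incubated with compound at 400, 200, 100 … µg/ml. Cytopathicity scored once complete in untreated virus controls; MIC = concentration inhibiting virus-induced cytopathicity.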

Coxsackievirus B4 [6] = assay: Antiviral activity against Coxsackie virus B4 in human HeLa cells assessed as inhibition of virus-induced cytopathogenicity; format: functional; settings: Enterovirus B; how it was run: as §3
[7] = system: Respiratory syncytial virus; assay: Antiviral activity against respiratory syncytial virus in human HeLa cells assessed as inhibition of virus-induced cytopathogenicity; format: functional; how it was run: as §3
[8] = Cytotoxicity against human E6SM cells; format: cell-based; settings: E6SM cells; how it was run: as §2
[9] = Cytotoxicity against human HEL cells assessed as alteration of cell morphology; format: cell-based; how it was run: as §2
Human alphaherpesvirus 1 [10] = assay: Antiviral activity against HSV1 KOS in human E6SM cells assessed as reduction of virus-induced cytopathogenicity; format: functional; settings: Human alphaherpesvirus 1, KOS; how it was run: as §3
Human alphaherpesvirus 1 [11] = assay: Antiviral activity against HSV1 KOS in human HEL cells assessed as reduction of virus-induced cytopathogenicity; format: functional; settings: Human alphaherpesvirus 1, KOS; how it was run: as §3
Human alphaherpesvirus 2 [12] = assay: Antiviral activity against HSV2 G in human E6SM cells assessed as reduction of virus-induced cytopathogenicity; format: functional; settings: Human alphaherpesvirus 2, G; how it was run: as §3
Human alphaherpesvirus 2 [13] = assay: Antiviral activity against HSV2 G in human HEL cells assessed as reduction of virus-induced cytopathogenicity; format: functional; settings: Human alphaherpesvirus 2, G; how it was run: as §3
[14] = system: Vesicular stomatitis virus; assay: Antiviral activity against in Vesicular stomatitis virus in human E6SM cells assessed as reduction of virus-induced cytopathogenicity; format: functional; how it was run: as §3
[15] = system: Vesicular stomatitis virus; assay: Antiviral activity against in Vesicular stomatitis virus in human HEL cells assessed as reduction of virus-induced cytopathogenicity; format: functional; how it was run: as §3
Human alphaherpesvirus 1 [16] = assay: Antiviral activity against thymidine kinase deficient and acyclovir resistant HSV1 KOS in human E6SM cells assessed as reduction of virus-induced cytopathogenicity; format: functional; settings: Human alphaherpesvirus 1, KOS; how it was run: as §3
Human alphaherpesvirus 1 [17] = assay: Antiviral activity against thymidine kinase deficient and acyclovir resistant HSV1 KOS in human HEL cells assessed as reduction of virus-induced cytopathogenicity; format: functional; settings: Human alphaherpesvirus 1, KOS; how it was run: as §3
Vero = assay: Cytotoxicity against african green monkey Vero cells; format: cell-based; settings: chlorocebus sabaeus; how it was run: as §2
Coxsackievirus B4 [18] = assay: Antiviral activity against Coxsackie virus B4 in african green monkey Vero cells assessed as reduction of virus-induced cytopathogenicity; format: functional; settings: Enterovirus B; how it was run: as §3
Punta Toro virus = assay: Antiviral activity against Punta Toro virus in african green monkey Vero cells assessed as reduction of virus-induced cytopathogenicity; format: functional; how it was run: as §3
Human respirovirus 3 = assay: Antiviral activity against Parainfluenza 3 virus in african green monkey Vero cells assessed as reduction of virus-induced cytopathogenicity; format: functional; how it was run: as §3
[19] = system: Mammalian orthoreovirus 1; assay: Antiviral activity against Reo virus 1 in african green monkey Vero cells assessed as reduction of virus-induced cytopathogenicity; format: functional; how it was run: as §3
Sindbis virus = assay: Antiviral activity against Sindbis virus in african green monkey Vero cells assessed as reduction of virus-induced cytopathogenicity; format: functional; how it was run: as §3

| SMILES | MCC [4] [µg/mL] | MIC [5] [mg/L] | MIC (Coxsackievirus B4 [6]) [mg/L] | MIC [7] [mg/L] | MCC [8] [µg/mL] | MCC [9] [µg/mL] | MIC (Human alphaherpesvirus 1 [10]) [mg/L] | MIC (Human alphaherpesvirus 1 [11]) [mg/L] | MIC (Human alphaherpesvirus 2 [12]) [mg/L] | MIC (Human alphaherpesvirus 2 [13]) [mg/L] | MIC [14] [mg/L] | MIC [15] [mg/L] | MIC (Human alphaherpesvirus 1 [16]) [mg/L] | MIC (Human alphaherpesvirus 1 [17]) [mg/L] | Activity (Vero) | MIC (Coxsackievirus B4 [18]) [mg/L] | MIC (Punta Toro virus) [mg/L] | MIC (Human respirovirus 3) [mg/L] | MIC [19] [mg/L] | MIC (Sindbis virus) [mg/L] | further results |
| --- | --- | --- | --- | --- | --- | --- | --- | --- | --- | --- | --- | --- | --- | --- | --- | --- | --- | --- | --- | --- | --- |
| CCNC(=S)Nc1ccc(-c2n[nH]c(=S)n2-c2ccccc2)cc1 | ≥ 80 | > 80 | > 80 | > 80 | ≥ 3.2 | ≥ 3.2 | > 3.2 | > 3.2 | > 3.2 | > 3.2 | > 3.2 | > 3.2 | > 3.2 | > 3.2 | >= 80 ug ml-1 | > 80 | > 80 | > 80 | > 80 | > 80 | Activity [1]: 5.5%; IC50 [1]: > 91.3 mg/L; Activity [2]: 3%; IC50 [2]: > 91.3 mg/L; CC50 [3]: 91.3 mg/L (≈ 257 µM) |
| C=CCNC(=S)Nc1ccc(-c2n[nH]c(=S)n2C)cc1 | 400 | > 80 | > 80 | > 80 | 400 | 400 | 240 (≈ 786 µM) | 240 (≈ 786 µM) | 240 (≈ 786 µM) | 240 (≈ 786 µM) | > 80 | > 80 | 240 (≈ 786 µM) | 240 (≈ 786 µM) | 400 µg/mL | > 80 | > 80 | > 80 | > 80 | > 80 | Activity [1]: 9.5%; IC50 [1]: > 78.2 mg/L; Activity [2]: 1%; IC50 [2]: > 78.2 mg/L; CC50 [3]: 78.2 mg/L (≈ 256 µM) |
| C=CCNC(=S)Nc1ccc(-c2n[nH]c(=S)n2CC)cc1 | 400 | > 80 | > 80 | > 80 | 400 | 400 | 240 (≈ 751 µM) | 240 (≈ 751 µM) | 240 (≈ 751 µM) | 240 (≈ 751 µM) | > 80 | > 80 | 240 (≈ 751 µM) | 240 (≈ 751 µM) | >= 80 ug ml-1 | > 80 | 80 (≈ 250 µM) | > 80 | > 80 | > 80 | Activity [1]: 8.5%; IC50 [1]: > 57 mg/L; Activity [2]: 0%; IC50 [2]: > 57 mg/L; CC50 [3]: 57 mg/L (≈ 178 µM) |
| CNC(=S)Nc1ccc(-c2n[nH]c(=S)n2-c2ccccc2)cc1 | ≥ 400 | > 400 | > 400 | > 400 | 400 | 400 | 240 (≈ 703 µM) | 240 (≈ 703 µM) | > 80 | > 80 | > 80 | > 80 | 240 (≈ 703 µM) | 240 (≈ 703 µM) | >= 80 ug ml-1 | > 80 | > 80 | > 80 | > 80 | > 80 | Activity [1]: 23.5%; IC50 [1]: > 94.4 mg/L; Activity [2]: 0%; IC50 [2]: > 94.4 mg/L; CC50 [3]: 94.4 mg/L (≈ 276 µM) |
| C=CCNC(=S)Nc1ccc(-c2n[nH]c(=S)n2-c2ccccc2)cc1 | ≥ 400 | > 400 | > 400 | > 400 | ≥ 80 | ≥ 80 | > 80 | > 80 | > 80 | > 80 | > 80 | > 80 | > 80 | > 80 | >= 400 ug ml-1 | > 400 | > 400 | > 400 | > 400 | > 400 | Activity [1]: 13.5%; IC50 [1]: > 55.1 mg/L; Activity [2]: 0%; IC50 [2]: > 55.1 mg/L; CC50 [3]: 55.1 mg/L (≈ 150 µM) |
| Nc1ncnc2c1ncn2C[C@H](O)CO [(S)-DHPA] | > 400 | > 400 | > 400 | > 400 |  |  |  |  |  |  |  |  |  |  | > 400 µg/mL | > 400 | > 400 | > 400 | > 400 | > 400 |  |
| C=CCn1c(-c2ccc(NC(=S)Nc3ccccc3)cc2)n[nH]c1=S | 400 | > 80 | > 80 | > 80 | 80 | 80 | > 16 | > 16 | > 16 | > 16 | > 16 | > 16 | > 16 | > 16 | 80 µg/mL | > 16 | > 16 | > 16 | > 16 | > 16 | Activity [1]: 30.5%; IC50 [1]: > 19.4 mg/L; Activity [2]: 0%; IC50 [2]: > 19.4 mg/L; CC50 [3]: 19.4 mg/L (≈ 52.8 µM) |
| C=CCNC(=S)Nc1ccc(-c2n[nH]c(=S)n2CCc2ccccc2)cc1 | 400 | > 80 | > 80 | > 80 | 400 | 400 | > 80 | > 80 | > 80 | > 80 | > 80 | > 80 | > 80 | > 80 | >= 80 ug ml-1 | > 80 | > 80 | > 80 | > 80 | > 80 | Activity [1]: 9%; IC50 [1]: > 13 mg/L; Activity [2]: 0%; IC50 [2]: > 13 mg/L; CC50 [3]: 13 mg/L (≈ 32.9 µM) |
| CCCCCCNC(=S)Nc1ccc(-c2n[nH]c(=S)n2CC)cc1 | ≥ 400 | > 400 | > 400 | > 400 | 400 | 400 | > 80 | > 80 | > 80 | > 80 | > 80 | > 80 | > 80 | > 80 | 400 µg/mL | > 80 | > 80 | > 80 | > 80 | > 80 | Activity [1]: 21%; IC50 [1]: > 2.58 mg/L; Activity [2]: 3%; IC50 [2]: > 2.58 mg/L; CC50 [3]: 2.58 mg/L (≈ 7.1 µM) |
| CCCCCCNC(=S)Nc1ccc(-c2n[nH]c(=S)n2-c2ccccc2)cc1 | 400 | > 80 | > 80 | > 80 | ≥ 16 | ≥ 16 | > 16 | > 16 | > 16 | > 16 | > 16 | > 16 | > 16 | > 16 | 400 µg/mL | > 80 | > 80 | > 80 | > 80 | > 80 | Activity [1]: 16%; IC50 [1]: > 3.99 mg/L; Activity [2]: 3%; IC50 [2]: > 3.99 mg/L; CC50 [3]: 3.99 mg/L (≈ 9.69 µM) |
| CNC(=S)Nc1ccc(-c2nnc(SCc3ccccc3)n2C)cc1 | 80 | > 16 | > 16 | > 16 | ≥ 16 | ≥ 16 | > 16 | > 16 | > 16 | > 16 | > 16 | > 16 | > 16 | > 16 | 80 µg/mL | > 16 | > 16 | > 16 | > 16 | > 16 | Activity [1]: 2.5%; IC50 [1]: > 75.4 mg/L; Activity [2]: 6%; IC50 [2]: > 75.4 mg/L; CC50 [3]: 75.4 mg/L (≈ 204 µM) |
| NC(=O)c1ncn([C@@H]2O[C@H](CO)[C@@H](O)[C@H]2O)n1 [RIBAVIRIN] | > 400 | 48 (≈ 197 µM) | 240 (≈ 983 µM) | 9.6 (≈ 39.3 µM) | > 400 | > 400 | 9.6 (≈ 39.3 µM) | 9.6 (≈ 39.3 µM) | 48 (≈ 197 µM) | 48 (≈ 197 µM) | 240 (≈ 983 µM) | 240 (≈ 983 µM) | 48 (≈ 197 µM) | 48 (≈ 197 µM) | > 400 µg/mL | > 400 | 48 (≈ 197 µM) | 48 (≈ 197 µM) | 48 (≈ 197 µM) | 240 (≈ 983 µM) |  |
